Reference: ChEMBL document CHEMBL2062506, “Synthesis, characterization and structure optimization of a series of thiazolidinone derivatives as Entamoeba histolytica inhibitors” (Eur J Med Chem, 2012)

What was measured:
HepG2 = test: Cytotoxicity against human HepG2 cells after 48 hrs by MTT assay; assay type: cell-based; settings: for IC50: Homo sapiens, HepG2, 48 h; for inhibition (INH): human, hepg2, 48 h
Outline: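 HepG2 cells grown in DMEM with 10% heat-inactivated FBS and antibiotics at 37 °C, 5% CO2. Cells seeded at 1.2 × 10^4/well and grown 48 h, then exposed 48 h to 3.13–100 µM compound (DMSO stock diluted in medium). MTT (5 mg/mL) added for 4 h, formazan dissolved in DMSO, A570 read against 655 nm reference. Viability expressed relative to untreated cells; triplicate, repeated thrice.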

[1] = Octanol-water partition coefficient, log P of the compound; assay type: physicochemical
Entamoeba histolytica = test: Antiamoebic activity against Entamoeba histolytica HM-1:IMSS after 72 hrs by microdilution method

Compound: CC(C)CN1C(=O)/C(=C/c2ccc([N+](=O)[O-])cc2)S/C1=N\c1ccccc1
- IC50 (HepG2): > 100000 nM
- inhibition (INH) (HepG2): Dose-dependent effect
- logP [1]: 5.32
- IC50 (Entamoeba histolytica): 138 nM

Compound: CC(C)CN1C(=O)/C(=C/c2ccc(O)cc2)S/C1=N\c1ccccc1
- logP [1]: 5.08
- IC50 (Entamoeba histolytica): 2450 nM

Compound: CC(C)CN1C(=O)/C(=C/c2ccccn2)S/C1=N\c1ccccc1
- IC50 (HepG2): > 100000 nM
- inhibition (INH) (HepG2): Dose-dependent effect
- logP [1]: 4.4
- IC50 (Entamoeba histolytica): 600 nM

Compound: CC(C)CN1C(=O)/C(=C/c2ccc3c(c2)OCO3)S/C1=N\c1ccccc1
- logP [1]: 5
- IC50 (Entamoeba histolytica): 16700 nM

Compound: Cc1ccc(/C=C2\S/C(=N\c3ccccc3)N(CC(C)C)C2=O)cc1
- logP [1]: 5.89
- IC50 (Entamoeba histolytica): 3210 nM

Compound: COc1ccc(/C=C2\S/C(=N\c3ccccc3)N(CC(C)C)C2=O)cc1OC
- IC50 (HepG2): > 100000 nM
- inhibition (INH) (HepG2): Dose-dependent effect
- logP [1]: 5.06
- IC50 (Entamoeba histolytica): 440 nM

Compound: Cc1ccsc1/C=C1\S/C(=N\c2ccccc2)N(CC(C)C)C1=O
- IC50 (HepG2): 89200 nM
- inhibition (INH) (HepG2): Dose-dependent effect
- logP [1]: 5.81
- IC50 (Entamoeba histolytica): 110 nM

Compound: COc1ccc(/C=C2\S/C(=N\c3ccccc3)N(CC(C)C)C2=O)cc1
- logP [1]: 5.22
- IC50 (Entamoeba histolytica): 2720 nM

Compound: CC(C)CN1C(=O)/C(=C/c2ccccc2O)S/C1=N\c1ccccc1
- logP [1]: 5.08
- IC50 (Entamoeba histolytica): 2040 nM

Compound: Cc1ncc([N+](=O)[O-])n1CCO [METRONIDAZOLE]
- IC50 (HepG2): > 100000 nM
- inhibition (INH) (HepG2): Dose-dependent effect
- IC50 (Entamoeba histolytica): 1640 nM

Compound: CC(C)CN1C(=O)/C(=C/c2ccccc2C(F)(F)F)S/C1=N\c1ccccc1
- logP [1]: 6.26
- IC50 (Entamoeba histolytica): 3710 nM

Compound: CCc1ccc(/C=C2\S/C(=N\c3ccccc3)N(CC(C)C)C2=O)cc1
- IC50 (HepG2): 84700 nM
- inhibition (INH) (HepG2): Dose-dependent effect
- logP [1]: 6.34
- IC50 (Entamoeba histolytica): 960 nM

Compound: CC(C)CN1C(=O)/C(=C/c2ccc(N(C)C)cc2)S/C1=N\c1ccccc1
- IC50 (HepG2): > 100000 nM
- inhibition (INH) (HepG2): Dose-dependent effect
- logP [1]: 5.49
- IC50 (Entamoeba histolytica): 172 nM

Compound: COc1cc(/C=C2\S/C(=N\c3ccccc3)N(CC(C)C)C2=O)ccc1O
- IC50 (HepG2): 89500 nM
- inhibition (INH) (HepG2): Dose-dependent effect
- logP [1]: 4.92
- IC50 (Entamoeba histolytica): 640 nM

Compound: CC(C)CN1C(=O)/C(=C/c2ccc(Cl)cc2)S/C1=N\c1ccccc1
- logP [1]: 5.98
- IC50 (Entamoeba histolytica): 1920 nM

Compound: COc1ccc(OC)c(/C=C2\S/C(=N\c3ccccc3)N(CC(C)C)C2=O)c1
- logP [1]: 5.06
- IC50 (Entamoeba histolytica): 1950 nM

Compound: CC(C)CN1C(=O)/C(=C/c2cccc(Cl)c2)S/C1=N\c1ccccc1
- IC50 (HepG2): 88100 nM
- inhibition (INH) (HepG2): Dose-dependent effect
- logP [1]: 5.98
- IC50 (Entamoeba histolytica): 660 nM
